10 compounds from ChEMBL document CHEMBL1777802, “Synthesis, DNA binding, fluorescence measurements and antiparasitic activity of DAPI related diamidines” (Bioorg Med Chem, 2010) can be followed below.

The test system of one series is L6. The series can be described thus: Cytotoxicity against rat L6 cells. It is filed as cell-based. The gist of the method: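 Cultured L6 rat myoblast cells were used for the cytotoxicity measurement, giving an IC50.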
In series [1] the test system is Trypanosoma brucei rhodesiense. Kind of series: Antiparasitic activity against Trypanosoma brucei rhodesiense STIB900.
The next series relates to Plasmodium falciparum. Kind of series: Antiparasitic activity against Plasmodium falciparum K1.
Series [2] can be described thus: Selectivity index, ratio of IC50 for rat L6 cells to IC50 for Trypanosoma brucei rhodesiense STIB900. It is filed as toxicity, cell-based. To be noted: read-out: Ratio IC50. The gist of the method:
(§1)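 Selectivity index is IC50 on cultured L6 rat myoblasts divided by IC50 on the parasite (P. falciparum K1 or T. b. rhodesiense STIB900).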

Series [3] in a line: Selectivity index, ratio of IC50 for rat L6 cells to IC50 for Plasmodium falciparum K1. Format: toxicity, cell-based. As to conditions: read-out: Ratio IC50. The gist of the method:
as §1

The test system of series [4] is Poly(dA-dT)oligonucleotide.
The subject of series [5] is Trypanosoma brucei rhodesiense. The series can be described thus: Ratio of DAPI IC50 to compound IC50 for Trypanosoma brucei rhodesiense STIB900.

As for `N=C(N)c1ccc(C#Cc2cc3ccc(C(=N)N)cc3[nH]2)nc1`, the results for the concentration for half-maximal inhibition (IC50) (in the series on L6; in series [1]; with Plasmodium falciparum) were 13000 nM, 215 nM and 14.1 nM, respectively. Besides, the selectivity ratio in series [2] turned out to be 60; in series [3], 933. Also, in series [4], the ΔTm is 12.2 °C.
`Cl.Cl.N=C(N)c1ccc(-c2ccc(-c3cc4ccc(C(=N)N)cc4[nH]3)cc2)cc1`: the selectivity ratio in series [2] was 5250; in series [3], 3180. Besides, the ΔTm in series [4] is more than 27 °C. Also, the Ratio IC50 in series [5] came to 9.
With `N=C(N)c1ccc(-c2cc3ccc(C(=N)N)cc3[nH]2)cc1` [DAPI], the selectivity ratio in series [2] is 51. Moreover, the ΔTm in series [4] is more than 27 °C.
Turning to `Cl.Cl.N=C(N)c1ccc(C#Cc2cc3ccc(C(=N)N)cc3[nH]2)cc1`, the IC50 in the series on L6 turned out to be 8700 nM; in series [1] it was 6 nM; with Plasmodium falciparum, 3.8 nM. In addition, the selectivity ratio in series [2] was 1450; in series [3], 2290. In addition, the ΔTm in series [4] was determined as 19 °C. The Ratio IC50 in series [5] is 3.
With `N=C(N)c1ccc2cc(-c3ccc(-c4ccccc4)cc3)[nH]c2c1`, the half-inhibitory concentration (IC50) with L6 stood at 8400 nM; in series [1], 8720 nM; in the series with Plasmodium falciparum it was 858 nM. The selectivity ratio in series [2] is 0.96; in series [3], 9.8. In addition, in series [4], the ΔTm worked out at 16 °C.
For the compound `Cl.Cl.N=C(N)c1ccc2cc(C#Cc3ccc(C(=N)N)c(F)c3)[nH]c2c1`, the half-inhibitory concentration (IC50) in the series on L6 amounted to 4500 nM; in series [1], 9 nM; with Plasmodium falciparum, 5.9 nM. The figures for the selectivity ratio in series [2] and in series [3] were 500 and 763, respectively. Besides, the ΔTm in series [4] was 16 °C. For the same compound, the “Ratio IC50” value in series [5] amounted to 2.
In the case of `Cl.Cl.N=C(N)c1ccc(-c2ccc(-c3cc4cc(C(=N)N)ccc4[nH]3)cc2)cc1`, the half-maximal inhibitory concentration (IC50) with L6 came out at 38900 nM; in series [1], 4 nM; with Plasmodium falciparum it was 0.7 nM. For the same compound, the selectivity ratio came out at 9720 in series [2] and 55600 in series [3]. Besides, the shift in melting temperature (ΔTm) in series [4] amounted to 20.9 °C. In addition, the Ratio IC50 in series [5] came out at 4.5.
Consider `N=C(N)c1ccc(-c2ccc(-c3ccc(C(=N)N)cc3)o2)cc1` [FURAMIDINE], for which the IC50 in the series on L6 turned out to be 6700 nM.
`N=C(N)c1ccc2cc(C#Cc3ccc(C(=N)N)nc3)[nH]c2c1`: the IC50 worked out at 1600 nM with L6, 3 nM in series [1] and 3.1 nM with Plasmodium falciparum. Further, the selectivity ratio in series [2] was 533; in series [3], 516. The ΔTm in series [4] amounted to 19.1 °C.
Turning to `N=C(N)c1ccc(-c2ccc(-c3nc4ccc(C(=N)N)cc4[nH]3)cc2)cc1`, the selectivity ratio is 2210 in series [2] and 34000 in series [3]. Besides, the thermal shift (ΔTm) in series [4] is more than 27 °C.
